ChEMBL document CHEMBL3525944, “Nonlinear pharmacokinetics of 5-methoxy-N,N-dimethyltryptamine in mice” (Drug Metab Dispos, 2011)

Tests used:
[1] = Tmax in wild-type FVB/N mouse at 20 mg/kg, ip by LC-MS/MS analysis; type: ADME, organism-based; design: dose 20 mg/kg, route intraperitoneal; settings: in vivo
In short: (§1)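 Male 8-week FVB/N wild-type or CYP2D6-humanized mice given 5-MeO-DMT oxalate in saline i.p. at 10 µL/g body weight. Serum sampled 0-180 min, N = 4 per time point, processed by acetonitrile protein precipitation with internal standard, quantified by LC-MS/MS. Tmax taken as observed from composite mean serum concentration-time data.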

[2] = Clearance in wild-type FVB/N mouse at 20 mg/kg, iv by LC-MS/MS analysis; type: ADME, organism-based; design: dose 20 mg/kg, route intravenous; settings: in vivo
[3] = Toxicity in mouse; type: organism-based; settings: in vivo
Brain [4] = test: Stability in CYP2D6-humanized transgenic FVB/N mouse brain at -80 degC; type: ADME
In short: (§2)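 Pilot test of 5-MeO-DMT in mouse brain homogenate (ice-cold saline) stored at -80°C over one year, quantified by LC-MS/MS after liquid-liquid extraction.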

[5] = Bioavailability in CYP2D6-humanized transgenic FVB/N mouse at 2 mg/kg, ip by LC-MS/MS analysis; type: ADME, organism-based; settings: in vivo
Mus musculus [6] = test: AUC (0 to infinity) in CYP2D6-humanized transgenic FVB/N mouse at 20 mg/kg, ip by LC-MS/MS analysis; type: ADME, organism-based, Plasma; design: time infinity, dose 20 mg/kg, route intraperitoneal; settings: in vivo
[7] = Cmax in CYP2D6-humanized transgenic FVB/N mouse at 20 mg/kg, ip by LC-MS/MS analysis; type: ADME, organism-based; design: dose 20 mg/kg, route intraperitoneal; settings: in vivo
[8] = Volume of distribution at steady state in CYP2D6-humanized transgenic FVB/N mouse at 2 mg/kg, iv by LC-MS/MS analysis; type: ADME, organism-based; design: dose 2 mg/kg, route intravenous; settings: in vivo, read-out: Vdss
In short: (§3)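 Male 8-week FVB/N wild-type or CYP2D6-humanized mice (25-30 g) given 5-MeO-DMT oxalate in saline i.v. at 5 µL/g body weight. Serum collected 0-180 min, N = 3 per time point, proteins precipitated with ice-cold acetonitrile containing internal standard, LC-MS/MS. Noncompartmental analysis of composite mean data; t1/2 = 0.693/terminal slope; Vss = CL×AUMC/AUC, CL = dose/AUC0→∞.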

Serum [9] = test: Drug recovery in wild-type FVB/N mouse serum by LC-MS/MS analysis; type: ADME, cell-free
[10] = Ratio of drug level in brain to serum in CYP2D6-humanized transgenic FVB/N mouse at 20 mg/kg, ip by LC-MS/MS analysis; type: ADME, organism-based; design: dose 20 mg/kg, route intraperitoneal
In short: (§4)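 Mice dosed i.p. with 5-MeO-DMT in saline and killed at 20, 30 or 60 min. Brain homogenized in ice-cold saline and extracted liquid-liquid; serum processed by acetonitrile precipitation. Both quantified by LC-MS/MS (brain range 4.1-3000 nM). Ratio is brain over serum concentration at the same time point.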

[11] = Ratio of drug level in brain to serum in CYP2D6-humanized transgenic FVB/N mouse at 10 mg/kg, ip by LC-MS/MS analysis; type: ADME, organism-based; design: dose 10 mg/kg, route intraperitoneal; in short: as §4
Serum [12] = test: Drug uptake in wild-type FVB/N mouse serum by LC-MS/MS analysis; type: ADME, cell-free; settings: read-out: Drug uptake
Mus musculus [13] = test: Dose normalized AUC (0 to infinity) in CYP2D6-humanized transgenic FVB/N mouse at 10 mg/kg, iv by LC-MS/MS analysis; type: ADME, organism-based; design: dose 10 mg/kg, route intravenous; settings: in vivo
[14] = Volume of distribution at steady state in wild-type FVB/N mouse at 10 mg/kg, iv by LC-MS/MS analysis; type: ADME, organism-based; design: dose 10 mg/kg, route intravenous; settings: in vivo, read-out: Vdss; in short: as §3
[15] = Bioavailability in wild-type FVB/N mouse at 2 mg/kg, ip by LC-MS/MS analysis; type: ADME, organism-based; settings: in vivo
Mus musculus [16] = test: AUC (0 to infinity) in CYP2D6-humanized transgenic FVB/N mouse at 10 mg/kg, ip by LC-MS/MS analysis; type: ADME, organism-based, Plasma; design: time infinity, dose 10 mg/kg, route intraperitoneal; settings: in vivo
[17] = Tmax in wild-type FVB/N mouse at 10 mg/kg, ip by LC-MS/MS analysis; type: ADME, organism-based; design: dose 10 mg/kg, route intraperitoneal; settings: in vivo; in short: as §1
Mus musculus [18] = test: Dose normalized AUC (0 to infinity) in CYP2D6-humanized transgenic FVB/N mouse at 20 mg/kg, iv by LC-MS/MS analysis; type: ADME, organism-based; design: dose 20 mg/kg, route intravenous; settings: in vivo
Mus musculus [19] = test: Dose normalized AUC (0 to infinity) in wild-type FVB/N mouse at 20 mg/kg, ip by LC-MS/MS analysis; type: ADME, organism-based; design: dose 20 mg/kg, route intraperitoneal; settings: in vivo
[20] = Half life in CYP2D6-humanized transgenic FVB/N mouse at 20 mg/kg, iv by LC-MS/MS analysis; type: ADME, organism-based; design: dose 20 mg/kg, route intravenous; settings: in vivo
[21] = Volume of distribution at steady state in CYP2D6-humanized transgenic FVB/N mouse at 20 mg/kg, iv by LC-MS/MS analysis; type: ADME, organism-based; design: dose 20 mg/kg, route intravenous; settings: in vivo, read-out: Vdss; in short: as §3
[22] = Cmax in CYP2D6-humanized transgenic FVB/N mouse at 2 mg/kg, ip by LC-MS/MS analysis; type: ADME, organism-based; design: dose 2 mg/kg, route intraperitoneal; settings: in vivo
Mus musculus [23] = test: AUC (0 to infinity) in CYP2D6-humanized transgenic FVB/N mouse at 2 mg/kg, ip by LC-MS/MS analysis; type: ADME, organism-based, Plasma; design: time infinity, dose 2 mg/kg, route intraperitoneal; settings: in vivo
[24] = Half life in CYP2D6-humanized transgenic FVB/N mouse at 10 mg/kg, iv by LC-MS/MS analysis; type: ADME, organism-based; design: dose 10 mg/kg, route intravenous; settings: in vivo
[25] = Bioavailability in wild-type FVB/N mouse at 10 mg/kg, ip by LC-MS/MS analysis; type: ADME, organism-based; settings: in vivo
[26] = Cmax in wild-type FVB/N mouse at 2 mg/kg, ip by LC-MS/MS analysis; type: ADME, organism-based; design: dose 2 mg/kg, route intraperitoneal; settings: in vivo
Brain [27] = test: Stability in wild-type FVB/N mouse brain at -80 degC; type: ADME; in short: as §2
[28] = Ratio of drug level in brain to serum in wild-type FVB/N mouse at 20 mg/kg, ip by LC-MS/MS analysis; type: ADME, organism-based; design: dose 20 mg/kg, route intraperitoneal; in short: as §4
[29] = Clearance in wild-type FVB/N mouse at 2 mg/kg, iv by LC-MS/MS analysis; type: ADME, organism-based; design: dose 2 mg/kg, route intravenous; settings: in vivo
[30] = Half life in wild-type FVB/N mouse at 20 mg/kg, iv by LC-MS/MS analysis; type: ADME, organism-based; design: dose 20 mg/kg, route intravenous; settings: in vivo; in short: as §3
Mus musculus [31] = test: Dose normalized AUC (0 to infinity) in wild-type FVB/N mouse at 2 mg/kg, iv by LC-MS/MS analysis; type: ADME, organism-based; design: dose 2 mg/kg, route intravenous; settings: in vivo
[32] = Half life in CYP2D6-humanized transgenic FVB/N mouse at 2 mg/kg, iv by LC-MS/MS analysis; type: ADME, organism-based; design: dose 2 mg/kg, route intravenous; settings: in vivo
Mus musculus [33] = test: AUC (0 to infinity) in CYP2D6-humanized transgenic FVB/N mouse at 2 mg/kg, iv by LC-MS/MS analysis; type: ADME, organism-based, Plasma; design: time infinity, dose 2 mg/kg, route intravenous; settings: in vivo
Mus musculus [34] = test: AUC (0 to infinity) in CYP2D6-humanized transgenic FVB/N mouse at 20 mg/kg, iv by LC-MS/MS analysis; type: ADME, organism-based, Plasma; design: time infinity, dose 20 mg/kg, route intravenous; settings: in vivo
Mus musculus [35] = test: Dose normalized AUC (0 to infinity) in wild-type FVB/N mouse at 2 mg/kg, ip by LC-MS/MS analysis; type: ADME, organism-based; design: dose 2 mg/kg, route intraperitoneal; settings: in vivo
Mus musculus [36] = test: Dose normalized AUC (0 to infinity) in CYP2D6-humanized transgenic FVB/N mouse at 2 mg/kg, iv by LC-MS/MS analysis; type: ADME, organism-based; design: dose 2 mg/kg, route intravenous; settings: in vivo

Compound: COc1ccc2[nH]cc(CCN(C)C)c2c1.O=C(O)C(=O)O
- Tmax [1]: 5 min
- clearance [2]: 100 mL/min/kg
- LD50 [3]: 48 mg/kg
- Stability (Brain [4]): > 1 yr
- bioavailability [5]: 42.5%
- AUC (Mus musculus [6]): 569 µmol·min/L
- Cmax [7]: 18300 nM
- Vd [8]: 2.55 L/kg
- Drug recovery (Serum [9]): 62%
- Kp [10]: 3.2
- Kp [11]: 1.2
- concentration (Serum [12]): 4.1 nM
- AUC/dose (Mus musculus [13]): 8.1 kg·min/L
- Vd [14]: 2.08 L/kg
- bioavailability [15]: 52.2%
- AUC (Mus musculus [16]): 225 µmol·min/L
- Tmax [17]: 5 min
- AUC/dose (Mus musculus [18]): 9.45 kg·min/L
- AUC/dose (Mus musculus [19]): 7.13 kg·min/L
- half-life [20]: 12 min
- Vd [21]: 2.18 L/kg
- Cmax [22]: 1010 nM
- AUC (Mus musculus [23]): 20.9 µmol·min/L
- half-life [24]: 12 min
- bioavailability [25]: 47.3%
- Cmax [26]: 1310 nM
- Stability (Brain [27]): > 1 yr
- Kp [28]: 2.7
- clearance [29]: 190 mL/min/kg
- half-life [30]: 15 min
- AUC/dose (Mus musculus [31]): 5.19 kg·min/L
- half-life [32]: 8.4 min
- AUC (Mus musculus [33]): 49.1 µmol·min/L
- AUC (Mus musculus [34]): 866 µmol·min/L
- AUC/dose (Mus musculus [35]): 2.71 kg·min/L
- AUC/dose (Mus musculus [36]): 5.36 kg·min/L
